Results: ChEMBL document CHEMBL1126990, “Design and synthesis of 18F-labeled neurotoxic analogs of MPTP” (J Med Chem, 1993)

How the values were obtained:
Type in all cases: ADME
Rattus norvegicus = species: Rattus norvegicus; test: Maximal rate (Vmax) for oxidation by rat liver MAO (results are means of number of separate experiments, n=5)
Outline: (§1)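 Rat liver MAO (crude P2 mitochondrial fraction from adult male Wistar rats, in pH 7.4 phosphate buffer) incubated with substrate at 30 μM to 5 mM; colorimetric detection of H2O2 formed. Blanks contained 0.1 mM pargyline. Vmax and Km from linear regression of Lineweaver-Burk plots; means ± SE of n separate experiments; ANOVA with post-hoc Scheffe test.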

[1] = Ratio between Vmax and Km; outline: as §1
[2] = separate experiments, n=5); outline: as §1

**Q.** What does the source list for `CN1CC=C(c2ccccc2)CC1`?
**A.** Vmax (Rattus norvegicus): 218 nM hr-1 (mg of protein)-1; Ratio [1]: 2.42; Km [2]: 90 µM
